Measured values reported in ChEMBL document CHEMBL4732208, “Discovery of novel N-alkylcytidines as promising antimicrobial agents” (Eur J Med Chem, 2021).
Converted amounts (≈) assume the structure as drawn. The source made the active and inactive calls. The rule behind the calls is not given here.

Key:
[1] = system: Mycolicibacterium smegmatis; assay: Antibacterial activity against Mycobacterium smegmatis mc2155; type: functional
Procedure, shortened: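 Strains were grown in modified Gause's nutrient medium N 2 at 10⁶ cells/ml. The compound was dissolved in 50% aqueous methanol and added at 10 volume percent of the medium. Controls were untreated cultures, medium with the solvent mixture, and clinical antibiotics.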

[2] = system: Leuconostoc mesenteroides; assay: Antibacterial activity against Leuconostoc mesenteroides VKPM B-4177; type: functional
Procedure, shortened: (§1)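 Strains grown in modified Gause's nutrient medium N 2, inoculum 10⁶ cells/ml. Test compound dissolved in 50% aqueous methanol, added at ten volume percent of the medium. Growth controls: medium without additions, medium with solvent mixture, and clinical antibiotics (amikacin, ciprofloxacin, isoniazid, rifampicin, oxacillin, vancomycin).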

[3] = system: Micrococcus luteus; assay: Antibacterial activity against Micrococcus luteus NCTC 8340; type: functional; procedure, shortened: as §1
[4] = system: Staphylococcus aureus; assay: Antibacterial activity against Staphylococcus aureus FDA 209 P; type: functional; procedure, shortened: as §1
[5] = Cytotoxicity against human A549 cells by MTT assay; type: cell-based
Procedure, shortened: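 Adherent A549 cells passaged in DMEM with 10% fetal calf serum and 2 mM glutamine, at 37 °C, 5% CO2, 90% humidity. MTT test. CC50 is the concentration that inhibits culture growth by 50%.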

[6] = system: Staphylococcus aureus; assay: Antibacterial activity against Staphylococcus aureus INA 00761; type: functional; procedure, shortened: as §1
[7] = system: Bacillus subtilis; assay: Antibacterial activity against Bacillus subtilis ATCC 6633; type: functional; procedure, shortened: as §1
[8] = system: Mycolicibacterium smegmatis; assay: Antibacterial activity against Mycobacterium smegmatis VKPM Ac-1339; type: functional; procedure, shortened: as §1
[9] = system: Simplicillium lamellicola; assay: Antifungal activity against Simplicilium-lamellicola SRX772919 STG-96 assessed as reduction in fungal growth at 0.1 to 3.5 mM measured for 24 days by drop dilution assay relative to control; type: functional; details: dose 0.1-3.5 mM, time 24.0 day
Procedure, shortened: (§2)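 Drop-dilution method. Suspension plated on CDA with or without compound (screening range 0.1–3.5 mM); 5-fluorocytosine positive control. Incubated at 26 °C. Inhibition % = (Dc−Dt)/Dc × 100 from colony diameters; triplicate, repeated at least twice.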

[10] = system: Alternaria chartarum; assay: Antifungal activity against Ulocladium chartarum SRX7729176 STG-36 assessed as reduction in fungal growth at 0.1 to 3.5 mM measured for 24 days by drop dilution assay relative to control; type: functional; details: dose 0.1-3.5 mM, time 24.0 day; procedure, shortened: as §2
[11] = system: Aspergillus amoenus; assay: Antifungal activity against Aspergillus-amoenus SRX7729194 STG-106 assessed as reduction in fungal growth at 0.1 to 3.5 mM measured for 24 days by drop dilution assay relative to control; type: functional; details: dose 0.1-3.5 mM, time 24.0 day; procedure, shortened: as §2
[12] = system: Aspergillus versicolor; assay: Antifungal activity against Aspergillus versicolor SRX7729182 STG-25G assessed as reduction in fungal growth at 0.1 to 3.5 mM measured for 24 days by drop dilution assay relative to control; type: functional; details: dose 0.1-3.5 mM, time 24.0 day; procedure, shortened: as §2
[13] = system: Microascus paisii; assay: Antifungal activity against Microascus-paisii SRX7729192 STG-103 assessed as reduction in fungal growth at 0.1 to 3.5 mM measured for 24 days by drop dilution assay relative to control; type: functional; details: dose 0.1-3.5 mM, time 24.0 day; procedure, shortened: as §2
[14] = system: Aspergillus creber; assay: Antifungal activity against Aspergillus-creber SRX7729180 STG-57 assessed as reduction in fungal growth at 0.1 to 3.5 mM measured for 24 days by drop dilution assay relative to control; type: functional; details: dose 0.1-3.5 mM, time 24.0 day; procedure, shortened: as §2
[15] = system: Aspergillus versicolor; assay: Antifungal activity against Aspergillus versicolor SRX7729174 STG-25G assessed as reduction in fungal growth at 0.1 to 3.5 mM measured for 24 days by drop dilution assay relative to control; type: functional; details: dose 0.1-3.5 mM, time 24.0 day; procedure, shortened: as §2
[16] = system: Cladosporium halotolerans; assay: Antifungal activity against Cladosporium-halotolerans SRX7729178 STG-52B assessed as reduction in fungal growth at 0.1 to 3.5 mM measured for 24 days by drop dilution assay relative to control; type: functional; details: dose 0.1-3.5 mM, time 24.0 day; procedure, shortened: as §2
[17] = system: Aspergillus; assay: Antifungal activity against Aspergillus SRX7729186 STG-93W assessed as reduction in fungal growth at 0.1 to 3.5 mM measured for 24 days by drop dilution assay relative to control; type: functional; details: dose 0.1-3.5 mM, time 24.0 day; procedure, shortened: as §2
[18] = system: Cladosporium parahalotolerans; assay: Antifungal activity against Cladosporium-parahalotolerans SRX7729188 STG-93B assessed as reduction in fungal growth at 0.1 to 3.5 mM measured for 24 days by drop dilution assay relative to control; type: functional; details: dose 0.1-3.5 mM, time 24.0 day; procedure, shortened: as §2

SMILES | MIC [1] [µM] | MIC [2] [µM] | MIC [3] [µM] | MIC [4] [µM] | CC50 [5] [µM] | MIC [6] [µM] | MIC [7] [µM] | MIC [8] [µM] | inhibition [9] | inhibition [10] | inhibition [11] | inhibition [12] | inhibition [13] | inhibition [14] | inhibition [15] | inhibition [16] | inhibition [17] | inhibition [18]
COCCOCCOCCNc1nc(=O)n([C@H]2C[C@H](O)[C@@H](CO)O2)cc1C | > 200 | > 200 | > 200 | > 200 | 90 | > 200 | > 200 | > 200 |  |  |  |  |  |  |  |  |  | 
CCCCCCCCCCNc1nc(=O)n([C@H]2C[C@H](O)[C@@H](CO)O2)cc1C | 50 (≈ 19.1 µg/mL) | 50 (≈ 19.1 µg/mL) | 50 (≈ 19.1 µg/mL) | 50 (≈ 19.1 µg/mL) | 156 | 50 (≈ 19.1 µg/mL) | 50 (≈ 19.1 µg/mL) | 50 (≈ 19.1 µg/mL) | inactive | inactive | inactive | inactive | inactive | inactive | inactive | inactive | inactive | inactive
CCCCCCCCCCNc1ccn([C@@H]2O[C@H](CO)[C@@H](O)[C@H]2O)c(=O)n1 | > 200 | > 200 | > 200 | > 200 | 90 | > 200 | > 200 | > 200 |  |  |  |  |  |  |  |  |  | 
Cc1onc(-c2ccccc2)c1C(=O)N[C@@H]1C(=O)N2[C@@H]1SC(C)(C)[C@@H]2C(=O)O [OXACILLIN] |  |  |  | 2.5 (≈ 1 µg/mL) |  | 80 (≈ 32.1 µg/mL) |  |  |  |  |  |  |  |  |  |  |  | 
O=C(O)c1cn(C2CC2)c2cc(N3CCNCC3)c(F)cc2c1=O [CIPROFLOXACIN] | 15 (≈ 4.97 µg/mL) |  |  | 3 (≈ 0.994 µg/mL) |  | 12 (≈ 3.98 µg/mL) |  | 12 (≈ 3.98 µg/mL) |  |  |  |  |  |  |  |  |  | 
CN[C@H](CC(C)C)C(=O)N[C@H]1C(=O)N[C@@H](CC(N)=O)C(=O)N[C@H]2C(=O)N[C@H]3C(=O)N[C@H](C(=O)N[C@H](C(=O)O)c4cc(O)cc(O)c4-c4cc3ccc4O)[C@H](O)c3ccc(c(Cl)c3)Oc3cc2cc(c3O[C@@H]2O[C@H](CO)[C@@H](O)[C@H](O)[C@H]2O[C@H]2C[C@](C)(N)[C@H](O)[C@H](C)O2)Oc2ccc(cc2Cl)[C@H]1O [VANCOMYCIN] |  | > 275 |  |  |  |  |  |  |  |  |  |  |  |  |  |  |  | 
CCCCCCCCNc1ccn([C@@H]2O[C@H](CO)[C@@H](O)[C@H]2O)c(=O)n1 | > 200 | > 200 | > 200 | > 200 | 90 | > 200 | > 200 | > 200 |  |  |  |  |  |  |  |  |  | 
CO[C@H]1/C=C/O[C@@]2(C)Oc3c(C)c(O)c4c(O)c(c(/C=N/N5CCN(C)CC5)c(O)c4c3C2=O)NC(=O)/C(C)=C\C=C\[C@H](C)[C@H](O)[C@@H](C)[C@@H](O)[C@@H](C)[C@H](OC(C)=O)[C@@H]1C [RIFAMPIN] | 5 (≈ 4.11 µg/mL) |  |  |  |  |  |  | 10 (≈ 8.23 µg/mL) |  |  |  |  |  |  |  |  |  | 
NNC(=O)c1ccncc1 [ISONIAZID] | 29 (≈ 3.98 µg/mL) |  |  |  |  |  |  | 2 (≈ 0.274 µg/mL) |  |  |  |  |  |  |  |  |  | 
CCCCCCCCNc1nc(=O)n([C@H]2C[C@H](O)[C@@H](CO)O2)cc1C | > 200 | > 200 | > 200 | > 200 | 90 | > 200 | > 200 | > 200 | Active | Active | Active | Active | Active | Active | Active | Active | Active | Active
CCCCCCCCCCNc1ccn([C@H]2C[C@H](O)[C@@H](CO)O2)c(=O)n1 | 140 (≈ 51.4 µg/mL) | 140 (≈ 51.4 µg/mL) | 140 (≈ 51.4 µg/mL) | > 140 | 200 | > 140 | 140 (≈ 51.4 µg/mL) | 140 (≈ 51.4 µg/mL) |  |  |  |  |  |  |  |  |  | 
CCCCCCCCNc1ccn([C@H]2C[C@H](O)[C@@H](CO)O2)c(=O)n1 | > 200 | > 200 | > 200 | > 200 | 90 | > 200 | > 200 | > 200 |  |  |  |  |  |  |  |  |  | 
CCCCCCCCCCCCNc1ccn([C@H]2C[C@H](O)[C@@H](CO)O2)c(=O)n1 | 70 (≈ 27.7 µg/mL) | 70 (≈ 27.7 µg/mL) | 70 (≈ 27.7 µg/mL) | 70 (≈ 27.7 µg/mL) | 100 | 70 (≈ 27.7 µg/mL) | 70 (≈ 27.7 µg/mL) | 70 (≈ 27.7 µg/mL) |  |  |  |  |  |  |  |  |  | 
Cc1cn([C@H]2C[C@H](O)[C@@H](CO)O2)c(=O)nc1NCCc1ccccc1 | > 200 | > 200 | > 200 | > 200 | 90 | > 200 | > 200 | > 200 |  |  |  |  |  |  |  |  |  | 
CCCCCCCCCCCCCCNc1ccn([C@H]2C[C@H](O)[C@@H](CO)O2)c(=O)n1 | > 200 | > 200 | > 200 | > 200 | 90 | > 200 | > 200 | > 200 |  |  |  |  |  |  |  |  |  | 
O=c1nc(NCCCCc2ccccc2)ccn1[C@H]1C[C@H](O)[C@@H](CO)O1 | > 200 | > 200 | > 200 | > 200 | 90 | > 200 | > 200 | > 200 |  |  |  |  |  |  |  |  |  | 
Nc1nc(=O)[nH]cc1F |  |  |  |  |  |  |  |  | Active | Active | Active | Active | Active | Active | Active | Active | Active | Active
NCC[C@H](O)C(=O)N[C@@H]1C[C@H](N)[C@@H](O[C@H]2O[C@H](CN)[C@@H](O)[C@H](O)[C@H]2O)[C@H](O)[C@H]1O[C@H]1O[C@H](CO)[C@@H](O)[C@H](N)[C@H]1O [AMIKACIN] | 50 (≈ 29.3 µg/mL) |  | 1 (≈ 0.586 µg/mL) | 3.4 (≈ 1.99 µg/mL) |  | 5 (≈ 2.93 µg/mL) | 7 (≈ 4.1 µg/mL) | 29 (≈ 17 µg/mL) |  |  |  |  |  |  |  |  |  | 
CCCCCCNc1nc(=O)n([C@H]2C[C@H](O)[C@@H](CO)O2)cc1C | > 200 | > 200 | > 200 | > 200 | 90 | > 200 | > 200 | > 200 |  |  |  |  |  |  |  |  |  | 
